Legend:
OVCAR5 cells = assay: MTS cytotoxicity assay after CuAAC reaction / GSH depletion; type: cell-based, human; conditions: low concentration (20 μM) BSO
How it was run: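 HPG-incorporated OVCAR5 cells were exposed 10 min to CuAAC reaction mixtures. They were then returned to RPMI-1640 for 24 hours before viability was read by MTS assay. For GSH depletion, cells were first held 24 hours in RPMI-1640 containing 20 μM BSO before HPG incorporation.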

cellular GSH = assay: Cellular GSH concentration by LC-ESI-MS/MS after NEM alkylation; type: cell-based, human; conditions: OVCAR5, 20 μM BSO
How it was run: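 Adherent OVCAR5 cells held in RPMI-1640 with 20 μM BSO for 24 hours before HPG incorporation. Cellular GSH was alkylated with NEM and then quantified by LC-ESI-MS/MS.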

[1] = Cu^I-ligand dissociation constant, competition assay with bicinchoninic acid; type: binding; conditions: read-out: Dissociation constant (KD) of Cu^I-ligand; BCA competition assay

SMILES	Cytotoxicity of GSH depletion (in words) (OVCAR5 cells)	Cellular GSH concentration (cellular GSH; 24 h) [µM]	Reduction of the cellular GSH level (cellular GSH; 24 hours) [%]	Kd [1] [nM]
CCCCS(=N)(=O)CCC(N)C(=O)O (stereo not shown) [BSO, buthionine sulfoximine]	No cytotoxicity	4.9 ± 0.4	99.7	–
N[C@@H](CCC(=O)N[C@@H](CS)C(=O)NCC(=O)O)C(=O)O [GSH, reduced glutathione]	–	–	–	0.031

From publication PMC5365239 (Chemical Science, 2016)
